# In the library only some 2.4% were active in any assay of this set; here they are far more common.
# GSIS activator = GLuc luminescence reporter in INS-1E cells, primary screen for activators of glucose-dependent secretion of insulin; 370,000 tested, 0.61% active; activation, % at 16.6 µM; INS-1E GLuc reporter insulin secretion, 2-3 h;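 active = lowest replicate activation of at least 40%, so every replicate reaches that level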;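 note: 0% = median of neutral control wells and 100% = median of IBMX positive control wells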
# miR-122 sensor = miR-122 Renilla sensor signal increase in Huh7, primary screen, miR-122 inhibitor project, cell-based, single point, plate reader. Huh7 miR-122 Renilla luciferase sensor, 48 h; neutral wells = 0, positive control = 100. activation (reporter increase), % at 12.5 µM. 340,000 tested, 0.3% active;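 active = mean replicate activation score at least 90 and every replicate individually at or above 90; inconclusive = only one of the two criteria met; inactive = neither criterion met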;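 note: higher luciferase means less miR-122 activity so hits act as miR-122 inhibitors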
# Rtt109 Vps75 = inhibitors of C. albicans Rtt109/Vps75 HAT, primary screen, biochemical, ThioGlo CoA-SH fluorescence, plate reader. purified Rtt109/Vps75, 4 h. inhibition, % at 34.9 µM. 330,000 tested, 0.16% active. AID 540336, 2011;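 active = inhibition of at least 50% in every replicate; inconclusive = best replicate reaches 50% inhibition but some replicates fall short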
# dFosB act = activators of delta FosB homodimer, primary screen, biochemical, fluorescence polarization, TAMRA-CDK5 oligo, single point; activation, % at 25 µM; Protein FosB (Mus musculus), P13346; purified delta FosB; percent of positive-control signal above neutral wells; 340,000 tested, 0.99% active; AID 493131, 2011;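 active = mean activation above about 17%, with every replicate also reaching it, limit read from the data, passing the limit was not always enough; inconclusive = only one of the two conditions met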
# Target sequence (P13346 whole entry, looked up): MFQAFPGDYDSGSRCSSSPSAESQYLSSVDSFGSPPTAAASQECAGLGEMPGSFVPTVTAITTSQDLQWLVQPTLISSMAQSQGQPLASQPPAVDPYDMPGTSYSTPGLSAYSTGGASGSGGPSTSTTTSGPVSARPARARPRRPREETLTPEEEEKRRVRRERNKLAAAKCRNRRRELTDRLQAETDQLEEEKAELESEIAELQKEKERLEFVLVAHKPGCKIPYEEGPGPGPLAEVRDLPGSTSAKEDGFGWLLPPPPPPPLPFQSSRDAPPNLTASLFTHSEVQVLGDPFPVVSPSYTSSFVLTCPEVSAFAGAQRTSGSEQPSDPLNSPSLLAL
# Cneo AK release = Cryptococcus neoformans cell lysis inducers, primary screen, AK release luminescence, single concentration; C. neoformans lysis, adenylate kinase release luminescence, 4 h; normalised: neutral wells 0, clomiphene wells 100; lysis activity, % at 15 µM; 360,000 tested, 0.2% active;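 active = mean lysis activity across replicates of at least 80%, whatever share of replicates individually reach that level; inactive = mean lysis activity below 80%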
#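 Assay system: C. neoformans cells. Amount: yeast cell density of 5 × 10^6 cells/mL. Technique: AK luminescence. Buffer or medium: YPD. Times: static 4 h at 37 °C with compound, 1 h detection. Dosing: single-point compound dose. Read-out: lysis from increased AK signal.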
# HIV Env fusion = inhibitors of HIV-1 Env-driven cell-cell fusion, primary screen, HeLa-JRFL effector, CEM21 target cells, luciferase | inhibition, % at 12.3 µM | 360,000 tested, 1.1% active | AID 651610, 2012;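 active = mean replicate inhibition score of at least 50 and every replicate individually at or above 50; inconclusive = only one of the two criteria met; inactive = mean below 50 and not all replicates reaching 50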;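 note: 0% = plate neutral controls and 100% = maraviroc near 300 nM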
# Starred values were filed as active, the others as inactive; ? = inconclusive; . = no result shown; [ ] = dose if it differs, or a comment.
SMILES,GSIS activator,miR-122 sensor,Rtt109 Vps75,dFosB act,Cneo AK release,HIV Env fusion
COc1ccc(NC(=O)CSc2nc3ccsc3c(=O)n2CCC(=O)O)cc1,4,-4,.,.,-7,60*
CCC(=O)N1CC2(C1)CN(C(=O)Cc1ccccc1)[C@@H](CO)c1c2c2ccc(OC)cc2n1C,-7,.,.,.,.,.
Nc1cc(-c2ccccc2)nn1S(=O)(=O)c1ccc(F)cc1,8,-4,19,-2,1,79*
COc1ccccc1NC(=O)N(C)C[C@H]1Oc2ncc(C#CC(C)C)cc2C(=O)N([C@@H](C)CO)C[C@@H]1C,-8,22[16.7 µM],.,.,2,.
Cc1cccc(N(Cc2cc(=O)[nH]c3ccccc23)C(=O)CCl)c1,3,.,-15,-13,.,82*
CN(C)C(=O)C[C@H]1C[C@@H]2c3cc(NC(=O)NC4CCCCC4)ccc3O[C@@H]2[C@H](CO)O1,1,0[16.7 µM],.,.,0,75*[16.7 µM]
CC(C)Cc1nnc(NC(=O)Cc2ccccc2[N+](=O)[O-])s1,1,126*,-9,-10,5,.
CC1(Cc2ccc3c(c2)OCO3)C(=O)Nc2ccc(-c3cccc(C(F)(F)F)c3)cc21 (configuration not stated),.,-1,.,.,-10,8
CCOC(=O)c1ccc(Nc2ncnc3ccc(C)cc23)cc1,85*,-1,-4,3,-1,.
O=C(O)CSc1ncnc2sc3c(c12)CCC3,.,0,1,-2,11,36
C[C@H]1CCCCO[C@H](CN(C)C(=O)NC2CCCCC2)[C@@H](C)CN([C@@H](C)CO)C(=O)c2cc(NC(=O)Nc3ccccc3)ccc2O1,2,-6[16.7 µM],.,.,2,56*[16.7 µM]
Cc1cc(C(=O)NC(C)CCC(C)C)c2ccccc2n1 (configuration not stated),56*,.,.,-14,.,7
CC(=O)Nc1ccc(-c2ccnc3c2CC(C)(C(=O)Nc2cccc(OC(F)(F)F)c2)O3)cc1 (configuration not stated),69*,1,.,.,2,-36
O=S(=O)(N1CCOCC1)n1c(Cc2ccccc2)nc2ccccc21,49*,6,3,-12,-1,.
COc1cccc(S(=O)(=O)N2CCCCN3[C@@H](CO)[C@@H](c4ccc(C#CCC(C)C)cc4)[C@@H]3C2)c1,1,-18[16.7 µM],.,.,84*,.
O=S(=O)(c1ccccc1)c1cc(O)ccc1O,2,221*,4,4,2,6
O=C(Cn1c(COc2ccccc2)nc2ccccc21)Nc1cc(Cl)cc(Cl)c1,68*,-4,3,-10,1,28
CO[C@H]1CN(C)C(=O)c2ccc(NC(=O)c3cnccn3)cc2OC[C@H](C)NC[C@H]1C,1,.,.,.,2,-9[16.7 µM]
Cc1cc2oc3c(c(=O)c2cc1C)C(c1ccc(F)cc1)N(CCCN1CCOCC1)C3=O (configuration not stated),.,2,16,?,2,-17
COc1ccc(S(=O)(=O)N(C)C[C@@H]2OCCCC[C@H](C)Oc3ccc(NC(=O)Nc4c(C)noc4C)cc3C(=O)N([C@@H](C)CO)C[C@@H]2C)cc1,-5,-4[16.7 µM],.,.,51,?
Cc1ccccc1OCC(=O)NNC(=O)Nc1ccc(Cl)cc1,.,144*,9,14,-1,.
COCCNc1nc2c(c(=O)n(Cc3ccccc3F)c(=O)n2C)n1C,-17,-1,-4,3,1,1
CCC(c1nnnn1-c1ccc2c(c1)OCCO2)N1CCN(C(=O)c2ccco2)CC1 (configuration not stated),-6,.,.,.,.,15
COc1cc(Cn2c(-c3nonc3N)nc3ccccc32)ccc1C,.,-8,-2,5,1,60*
C[C@H](CO)N1C[C@H](C)[C@@H](CN(C)Cc2ccccc2)Oc2cc(C3=CCCC3)ccc2S1(=O)=O,3,19[16.7 µM],.,.,15,55*[16.7 µM]
CCCCCCCn1ccc(=N)cc1,.,-8,-3,-8,.,.

# Source: PubChem (Broad Institute)
